Calls of active or inactive are those of the source. The rule behind the calls is not given here.
Tests used:
[1] = target: Fibroblast growth factor receptor 1 (Homo sapiens) (UniProt P11362); test: Inhibition of N-terminal GST-tagged human FGFR1 cytoplasmic domain (398 to 822 residues) expressed in baculovirus expression system at […] using FAM-labeled peptide as substrate after 10 mins by mobility shift assay relative to control
Procedure, shortened: (§1)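 Caliper mobility-shift kinase assay. Kinase in kinase base buffer was preincubated with compound for 10 min at room temperature. FAM-labelled peptide and ATP at Km were then added, and the reaction ran at 28 °C until quenched with buffer. Screening concentration was 1 µM. Percent inhibition = (max − conversion)/(max − min) × 100, with DMSO as max and a low control as min.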

[2] = target: Vascular endothelial growth factor receptor 2 (Homo sapiens) (UniProt P35968); test: Inhibition of N-terminal GST-tagged human KDR cytoplasmic domain (790 to 1356 residues) expressed in baculovirus expression system at […] using FAM-labeled peptide as substrate after 10 mins by mobility shift assay relative to control; procedure, shortened: as §1
Vascular endothelial growth factor receptor 2 (Homo sapiens), sequence (P35968 whole entry, the tested form may be a part): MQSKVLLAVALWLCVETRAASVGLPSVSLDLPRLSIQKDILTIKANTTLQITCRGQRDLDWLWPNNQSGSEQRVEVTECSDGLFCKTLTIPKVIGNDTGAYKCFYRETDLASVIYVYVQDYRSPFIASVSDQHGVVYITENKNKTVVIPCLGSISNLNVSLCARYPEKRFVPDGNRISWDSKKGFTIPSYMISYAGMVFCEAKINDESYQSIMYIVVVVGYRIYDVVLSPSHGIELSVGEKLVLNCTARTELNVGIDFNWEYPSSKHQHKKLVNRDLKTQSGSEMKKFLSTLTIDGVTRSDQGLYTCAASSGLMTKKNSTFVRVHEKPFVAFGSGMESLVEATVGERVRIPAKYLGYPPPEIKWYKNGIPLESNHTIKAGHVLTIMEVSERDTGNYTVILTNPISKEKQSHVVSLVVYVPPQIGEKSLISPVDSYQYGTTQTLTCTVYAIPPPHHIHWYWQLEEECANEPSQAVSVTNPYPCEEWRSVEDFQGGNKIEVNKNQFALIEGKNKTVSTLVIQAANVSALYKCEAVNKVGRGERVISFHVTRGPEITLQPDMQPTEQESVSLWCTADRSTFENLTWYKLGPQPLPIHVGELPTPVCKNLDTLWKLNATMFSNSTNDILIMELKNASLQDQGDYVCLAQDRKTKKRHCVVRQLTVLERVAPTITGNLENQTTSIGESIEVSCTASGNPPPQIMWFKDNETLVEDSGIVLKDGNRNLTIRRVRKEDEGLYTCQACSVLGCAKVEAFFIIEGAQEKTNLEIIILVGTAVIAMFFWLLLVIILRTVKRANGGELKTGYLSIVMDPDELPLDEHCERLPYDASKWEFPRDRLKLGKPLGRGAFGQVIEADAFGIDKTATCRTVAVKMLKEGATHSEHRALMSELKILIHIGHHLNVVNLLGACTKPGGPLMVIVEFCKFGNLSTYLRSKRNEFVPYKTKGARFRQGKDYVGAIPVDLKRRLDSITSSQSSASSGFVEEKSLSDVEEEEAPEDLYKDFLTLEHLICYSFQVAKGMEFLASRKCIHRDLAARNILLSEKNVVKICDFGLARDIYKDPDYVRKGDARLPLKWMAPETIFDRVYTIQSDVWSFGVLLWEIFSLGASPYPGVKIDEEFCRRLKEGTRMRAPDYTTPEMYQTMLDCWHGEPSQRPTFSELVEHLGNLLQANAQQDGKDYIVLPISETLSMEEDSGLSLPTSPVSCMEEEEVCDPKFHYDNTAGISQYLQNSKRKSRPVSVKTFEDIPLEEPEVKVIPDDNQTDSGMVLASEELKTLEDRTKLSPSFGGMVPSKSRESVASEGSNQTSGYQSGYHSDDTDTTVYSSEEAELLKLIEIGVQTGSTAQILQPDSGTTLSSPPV

[3] = target: Epidermal growth factor receptor (Homo sapiens, UniProt P00533); test: Inhibition of N-terminal GST-tagged wild type human EGFR cytoplasmic domain (669 to 1210 residues) expressed in baculovirus expression system using FAM-labeled peptide as substrate after 10 mins by mobility shift assay
Epidermal growth factor receptor (Homo sapiens, UniProt P00533), sequence (P00533 whole entry, the tested form may be a part): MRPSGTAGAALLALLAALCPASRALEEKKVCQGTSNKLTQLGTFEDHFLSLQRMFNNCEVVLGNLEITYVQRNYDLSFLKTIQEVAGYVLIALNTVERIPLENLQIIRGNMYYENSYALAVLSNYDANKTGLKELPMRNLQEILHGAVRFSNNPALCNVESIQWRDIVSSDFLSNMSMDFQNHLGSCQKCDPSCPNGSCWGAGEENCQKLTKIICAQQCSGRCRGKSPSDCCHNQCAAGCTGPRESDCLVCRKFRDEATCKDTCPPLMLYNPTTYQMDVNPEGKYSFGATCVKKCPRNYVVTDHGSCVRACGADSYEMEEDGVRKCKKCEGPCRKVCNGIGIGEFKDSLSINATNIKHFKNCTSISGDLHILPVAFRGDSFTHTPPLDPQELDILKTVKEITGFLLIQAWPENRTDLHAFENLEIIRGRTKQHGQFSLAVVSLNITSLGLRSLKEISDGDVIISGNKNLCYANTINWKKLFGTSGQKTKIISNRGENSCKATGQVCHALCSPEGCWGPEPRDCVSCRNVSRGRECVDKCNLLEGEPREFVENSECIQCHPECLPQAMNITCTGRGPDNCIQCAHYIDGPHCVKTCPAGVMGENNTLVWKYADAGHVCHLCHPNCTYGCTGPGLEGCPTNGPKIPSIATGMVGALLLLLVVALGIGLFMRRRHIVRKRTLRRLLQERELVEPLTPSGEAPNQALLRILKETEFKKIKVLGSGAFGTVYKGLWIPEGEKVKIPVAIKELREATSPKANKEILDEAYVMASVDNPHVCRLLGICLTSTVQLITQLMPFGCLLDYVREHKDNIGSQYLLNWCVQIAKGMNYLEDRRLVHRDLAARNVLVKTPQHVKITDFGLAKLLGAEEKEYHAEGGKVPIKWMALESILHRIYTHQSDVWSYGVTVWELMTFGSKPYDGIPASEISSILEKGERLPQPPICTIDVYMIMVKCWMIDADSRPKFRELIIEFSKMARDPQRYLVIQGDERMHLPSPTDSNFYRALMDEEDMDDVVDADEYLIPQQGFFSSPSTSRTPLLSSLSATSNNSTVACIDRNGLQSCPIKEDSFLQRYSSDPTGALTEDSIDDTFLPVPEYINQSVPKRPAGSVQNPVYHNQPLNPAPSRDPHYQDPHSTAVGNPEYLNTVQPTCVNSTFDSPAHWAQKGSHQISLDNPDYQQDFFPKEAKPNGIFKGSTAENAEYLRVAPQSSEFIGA

[4] = target: Epidermal growth factor receptor (Homo sapiens, UniProt P00533, DEL747/DEL747-750); test: Inhibition of N-terminal GST-tagged human EGFR del 747-750 mutant cytoplasmic domain expressed in baculovirus expression system using FAM-labeled peptide as substrate after 10 mins by mobility shift assay
Epidermal growth factor receptor (Homo sapiens, UniProt P00533, DEL747/DEL747-750), sequence (P00533 with tags, fused parts or gaps DEL747/DEL747-750 limits assumed): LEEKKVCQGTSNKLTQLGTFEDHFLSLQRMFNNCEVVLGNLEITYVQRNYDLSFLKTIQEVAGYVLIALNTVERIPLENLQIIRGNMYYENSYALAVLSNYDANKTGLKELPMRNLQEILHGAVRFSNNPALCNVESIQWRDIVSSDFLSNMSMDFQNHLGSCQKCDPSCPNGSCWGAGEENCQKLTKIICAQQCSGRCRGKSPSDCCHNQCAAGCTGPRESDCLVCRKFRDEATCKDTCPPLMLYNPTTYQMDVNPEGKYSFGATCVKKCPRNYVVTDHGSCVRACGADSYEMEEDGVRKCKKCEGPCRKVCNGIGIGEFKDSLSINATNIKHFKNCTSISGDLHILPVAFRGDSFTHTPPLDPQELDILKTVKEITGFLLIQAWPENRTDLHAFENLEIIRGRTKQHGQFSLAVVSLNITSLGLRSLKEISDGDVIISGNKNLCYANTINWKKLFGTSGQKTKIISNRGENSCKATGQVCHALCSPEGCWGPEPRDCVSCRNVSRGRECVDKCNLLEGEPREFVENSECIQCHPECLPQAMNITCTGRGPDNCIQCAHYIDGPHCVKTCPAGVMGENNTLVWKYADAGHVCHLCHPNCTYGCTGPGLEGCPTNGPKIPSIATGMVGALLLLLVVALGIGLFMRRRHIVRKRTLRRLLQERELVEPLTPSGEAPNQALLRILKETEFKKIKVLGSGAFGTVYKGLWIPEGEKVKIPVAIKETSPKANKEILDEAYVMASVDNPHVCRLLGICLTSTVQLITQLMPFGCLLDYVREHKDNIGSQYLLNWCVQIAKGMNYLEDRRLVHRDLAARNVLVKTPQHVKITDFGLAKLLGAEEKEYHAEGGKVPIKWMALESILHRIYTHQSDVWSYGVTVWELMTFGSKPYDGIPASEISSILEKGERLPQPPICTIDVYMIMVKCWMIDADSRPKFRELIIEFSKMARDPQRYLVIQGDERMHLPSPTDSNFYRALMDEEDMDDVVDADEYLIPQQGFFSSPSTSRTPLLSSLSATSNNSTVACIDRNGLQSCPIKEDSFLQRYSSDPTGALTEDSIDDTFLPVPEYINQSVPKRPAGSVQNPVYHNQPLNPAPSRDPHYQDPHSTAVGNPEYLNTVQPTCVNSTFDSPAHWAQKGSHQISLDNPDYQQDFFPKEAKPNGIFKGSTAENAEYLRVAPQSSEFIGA

A-431 [5] = test: Antiproliferative activity against human A431 cells after 72 hrs by MTT assay; type: functional, cell-based; conditions: A-431, 72 h
Procedure, shortened: (§2)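 Cells seeded at 3000/well in growth medium with 10% FBS and left overnight. Treated in triplicate for 72 h at nine concentrations (0.458 to 30,000 nM), with DMSO-only controls. MTT (5 mg/mL) added for the last 4 h, formazan dissolved in DMSO, absorbance read at 490 nm. IC50 from non-linear sigmoidal dose-response fit.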

PC-9 = test: Antiproliferative activity against human PC9 cells after 72 hrs by MTT assay; type: functional, cell-based; conditions: PC-9, 72 h; procedure, shortened: as §2
HCC827 [6] = test: Antiproliferative activity against human HCC827 cells after 72 hrs by MTT assay; type: functional, cell-based; conditions: HCC827, 72 h; procedure, shortened: as §2
NCI-H1975 [7] = test: Antiproliferative activity against human NCI-H1975 cells after 72 hrs by MTT assay; type: functional, cell-based; conditions: NCI-H1975, 72 h; procedure, shortened: as §2
NCI-H3255 [8] = test: Antiproliferative activity against human H3255 cells after 72 hrs by MTT assay; type: functional, cell-based; conditions: NCI-H3255, 72 h; procedure, shortened: as §2
BEAS-2B = test: Cytotoxicity against human BEAS2B cells after 72 hrs by MTT assay; type: cell-based; procedure, shortened: as §2
NCI-H3255 [9] = test: Induction of apoptosis in human H3255 cells assessed as viable cells at 1000 nM after 48 hrs by Annexin V-FITC/PI staining based flow cytometry (reference value: 87.9%); type: functional; conditions: NCI-H3255, 48 h, read-out: Activity
HCC827 [10] = test: Induction of apoptosis in human HCC827 cells assessed as late apoptotic cells at 1000 nM after 48 hrs by Annexin V-FITC/PI staining based flow cytometry (reference value: 1.15%); type: functional
A-431 [11] = test: Induction of apoptosis in human A431 cells assessed as viable cells at 1000 nM after 48 hrs by Annexin V-FITC/PI staining based flow cytometry (reference value: 90.3%); type: functional; conditions: A-431, 48 h, read-out: Activity
NCI-H3255 [12] = test: Induction of apoptosis in human H3255 cells assessed as late apoptotic cells at 1000 nM after 48 hrs by Annexin V-FITC/PI staining based flow cytometry (reference value: 1.77%); type: functional
A-431 [13] = test: Induction of apoptosis in human A431 cells assessed as late apoptotic cells at 1000 nM after 48 hrs by Annexin V-FITC/PI staining based flow cytometry (reference value: 2.11%); type: functional
NCI-H1975 [14] = test: Induction of apoptosis in human NCI-H1975 cells assessed as necrotic cells at 1000 nM after 48 hrs by Annexin V-FITC/PI staining based flow cytometry (reference value: 2.31%); type: functional
NCI-H1975 [15] = test: Induction of apoptosis in human NCI-H1975 cells assessed as late apoptotic cells at 1000 nM after 48 hrs by Annexin V-FITC/PI staining based flow cytometry (reference value: 1.91%); type: functional
NCI-H1975 [16] = test: Cell cycle arrest in human NCI-H1975 cells assessed as accumulation at G2/M phase at 500 nM after 24 hrs by propidium iodide staining based flow cytometry; type: functional
Procedure, shortened: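 H1975 cells (2×10^5) seeded in 6-well plates overnight, then given fresh growth medium with drug (50–500 nM range; reference drug 500 nM) or 1‰ DMSO control for 24 h; cells collected with medium, washed in cold PBS, fixed in 70% cold ethanol at –20 °C overnight, stained with PI/RNase buffer, analysed by flow cytometry; triplicates, mean ± SEM.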

HCC827 [17] = test: Induction of apoptosis in human HCC827 cells assessed as necrotic cells at 1000 nM after 48 hrs by Annexin V-FITC/PI staining based flow cytometry (reference value: 1.41%); type: functional
A-431 [18] = test: Induction of apoptosis in human A431 cells assessed as early apoptotic cells at 1000 nM after 48 hrs by Annexin V-FITC/PI staining based flow cytometry (reference value: 3.40%); type: functional
A-431 [19] = test: Induction of apoptosis in human A431 cells assessed as necrotic cells at 1000 nM after 48 hrs by Annexin V-FITC/PI staining based flow cytometry (reference value: 4.16%); type: functional
NCI-H3255 [20] = test: Induction of apoptosis in human H3255 cells assessed as early apoptotic cells at 1000 nM after 48 hrs by Annexin V-FITC/PI staining based flow cytometry (reference value: 3.22%); type: functional
NCI-H3255 [21] = test: Induction of apoptosis in human H3255 cells assessed as necrotic cells at 1000 nM after 48 hrs by Annexin V-FITC/PI staining based flow cytometry (reference value: 7.06%); type: functional
HCC827 [22] = test: Induction of apoptosis in human HCC827 cells assessed as viable cells at 1000 nM after 48 hrs by Annexin V-FITC/PI staining based flow cytometry (reference value: 94.6%); type: functional; conditions: HCC827, 48 h, read-out: Activity
HCC827 [23] = test: Induction of apoptosis in human HCC827 cells assessed as early apoptotic cells at 1000 nM after 48 hrs by Annexin V-FITC/PI staining based flow cytometry (reference value: 2.83%); type: functional
NCI-H1975 [24] = test: Induction of apoptosis in human NCI-H1975 cells assessed as viable cells at 1000 nM after 48 hrs by Annexin V-FITC/PI staining based flow cytometry (reference value: 93.7%); type: functional; conditions: NCI-H1975, 48 h, read-out: Activity
NCI-H1975 [25] = test: Induction of apoptosis in human NCI-H1975 cells assessed as early apoptotic cells at 1000 nM after 48 hrs by Annexin V-FITC/PI staining based flow cytometry (reference value: 2.07%); type: functional

| Structure (SMILES) | inhibition [1] [%] | inhibition [2] [%] | IC50 [3] [nM] | IC50 [4] [nM] | IC50 (A-431 [5]) [nM] | IC50 (PC-9) [nM] | IC50 (HCC827 [6]) [nM] | IC50 (NCI-H1975 [7]) [nM] | IC50 (NCI-H3255 [8]) [nM] | IC50 (BEAS-2B) [nM] | further results |
| --- | --- | --- | --- | --- | --- | --- | --- | --- | --- | --- | --- |
| CCOC(=O)CCC(=O)Nc1cc(Nc2cccc(Br)c2)ncn1 | -7.1 | 5.7 | > 10000 | 933 | – | – | – | – | – | – | – |
| O=C(O)CCCC(=O)Nc1cc(Nc2cccc(Br)c2)ncn1 | -1.1 | 6.5 | 70 | > 10000 | – | – | – | – | – | – | – |
| CCNc1cc(Nc2cccc(Cl)c2)ncn1 | -7.7 | 6.9 | 170 | > 10000 | – | – | – | – | – | – | – |
| O=C(Nc1cc(N2CCOCC2)ncn1)c1ccc(F)cc1 | 8.8 | 31 | 131 | 63 | 1130 | 870 | 1960 | 1970 | 1870 | 21000 | – |
| COc1ccc(OC)c(Nc2cc(NCCc3cccs3)ncn2)c1 | -8.2 | 14.6 | 125 | 102 | – | – | – | – | – | – | – |
| CCOC(=O)CCCC(=O)Nc1cc(Nc2cccc(Cl)c2)ncn1 | 0.5 | 16 | 27 | > 10000 | 490 | > 30000 | > 30000 | > 30000 | > 30000 | 21100 | – |
| COc1cccc(Nc2cc(Nc3cccc(Cl)c3)ncn2)c1 | -3.8 | 19.2 | > 10000 | 974 | 15200 | 1660 | 4040 | > 30000 | > 30000 | 17600 | – |
| COc1ccc(OC)c(Nc2cc(Nc3ccc(F)cc3)ncn2)c1 | -3.1 | 12.4 | 336 | 208 | > 30000 | 640 | 1720 | > 30000 | > 30000 | 18000 | – |
| O=C(Nc1cc(Nc2ccc(Cl)cc2)ncn1)c1ccc(F)cc1 | 16.3 | 9.3 | > 10000 | 1410 | > 30000 | 820 | > 30000 | 17600 | > 30000 | 18600 | – |
| O=C(O)CCCC(=O)Nc1cc(Nc2ccc(Cl)cc2)ncn1 | -7.2 | 18 | > 10000 | 944 | – | – | – | – | – | – | – |
| COc1cc2ncnc(Nc3cccc(Cl)c3F)c2cc1OC(=O)N1CCN(C)C[C@H]1C [AZD-3759] | – | – | – | – | 3500 | 50 | 30 | 24200 | 90 | 18700 | viability at 1 µM (NCI-H3255 [9]): 83.7%; Activity (HCC827 [10]): 12.8%; viability at 1 µM (A-431 [11]): 88.6%; Activity (NCI-H3255 [12]): 1.71%; Activity (A-431 [13]): 2.88%; Activity (NCI-H1975 [14]): 2.65%; Activity (NCI-H1975 [15]): 5.39%; Activity (NCI-H1975 [16]): inactive; Activity (HCC827 [17]): 2.77%; Activity (A-431 [18]): 7.35%; Activity (A-431 [19]): 1.17%; Activity (NCI-H3255 [20]): 8.51%; Activity (NCI-H3255 [21]): 6.05%; viability at 1 µM (HCC827 [22]): 78.4%; Activity (HCC827 [23]): 6.11%; viability at 1 µM (NCI-H1975 [24]): 82%; Activity (NCI-H1975 [25]): 9.95% |
| CCOc1ccc(Nc2cc(NC(=O)c3ccccc3)ncn2)cc1 | -8.8 | 11.3 | > 10000 | 754 | 6540 | 2090 | 7000 | 7070 | 9170 | 17400 | – |
| O=C(O)CCC(=O)Nc1cc(Nc2ccc(Cl)cc2)ncn1 | 5.2 | 15.7 | > 10000 | 792 | 1900 | 790 | 3130 | 2730 | 4370 | 19000 | – |
| COc1cccc(Nc2cc(Nc3ccc(S(N)(=O)=O)cc3)ncn2)c1 | -8.8 | 12.4 | > 10000 | 1230 | – | – | – | – | – | – | – |
| O=C(O)CCCC(=O)Nc1cc(Nc2ccccc2)ncn1 | -4 | 4.9 | > 10000 | 105 | 1190 | 940 | 2220 | 1850 | 2940 | 17900 | – |
| CCOC(=O)c1ccc(Nc2cc(Nc3cccc(OC)c3)ncn2)cc1 | -9.3 | 11.7 | > 10000 | 1190 | – | – | – | – | – | – | – |
| COc1ccc(OC)c(Nc2cc(Nc3ccc(S(N)(=O)=O)cc3)ncn2)c1 | -8.2 | 26.2 | 779 | 467 | – | – | – | – | – | – | – |
| Clc1ccc(Nc2cc(Nc3cccc(Cl)n3)ncn2)cc1 | -5.7 | 8.5 | 324 | 229 | > 30000 | 1180 | > 30000 | > 30000 | > 30000 | 18000 | – |
| COc1ccc(OC)c(Nc2cc(NC(=O)CCCC(=O)O)ncn2)c1 | -3.7 | 23.6 | 68 | > 10000 | – | – | – | – | – | – | – |
| Clc1ccc(Nc2cc(Nc3ccc4[nH]ncc4c3)ncn2)cc1 | -5.3 | -1.4 | – | – | – | – | – | – | – | – | – |
| O=C(/C=C/c1ccccc1)Nc1cc(Nc2ccc(O)cc2)ncn1 | -3.7 | 1.3 | – | – | – | – | – | – | – | – | – |
| COc1cc(Nc2cc(Nc3ccc(Cl)cc3)ncn2)cc(OC)c1OC | 1.2 | 37.1 | 901 | > 10000 | – | – | – | – | – | – | – |
| CC(C)OC(=O)CCC(=O)Nc1cc(Nc2ccc(F)cc2)ncn1 | -6.5 | 2.5 | – | – | – | – | – | – | – | – | – |
| COc1ccc(OC)c(Nc2cc(Nc3ccc(N4CCN(C)CC4)cc3)ncn2)c1 | 4.7 | 28.5 | 288 | > 10000 | > 30000 | > 30000 | 24300 | > 30000 | > 30000 | 18100 | – |
| COc1ccc(Nc2cc(NC(=O)c3ccc(F)cc3)ncn2)cc1 | 0.5 | -3.4 | – | – | – | – | – | – | – | – | – |
| CCNc1cc(Nc2cc(OC)ccc2OC)ncn1 | -0.4 | 34.5 | – | – | – | – | – | – | – | – | – |
| Clc1ccc(Nc2cc(Nc3cccc(Cl)c3)ncn2)cc1 | -3.4 | 7.3 | – | – | – | – | – | – | – | – | – |
